Experimental data reported in the EternaBench riboswitch data.

Tested on: MS2 coat protein
Assay: apparent Kd, MS2 coat protein; higher = weaker binding; RNA-MaP array; FMN 200 µM where present
Method in brief: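 Each design was made on Illumina sequencing-chip clusters by stalled E. coli RNA polymerase and titrated with SNAP-549-labelled MS2 coat protein from 0.7 or 1.5 nM, doubling to 3 µM, in the absence and then the presence of constant ligand. The buffer was 100 mM Tris-HCl pH 7.5, 80 mM KCl, 4 mM MgCl2, BSA, DTT, yeast tRNA and Tween-20. The apparent Kd is the median of filtered per-cluster fits of binding curves, with green signal normalised to red-channel RNA signal and control-cluster median Fmax.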

[1] = designed as: OFF switch for flavin mononucleotide, no ligand
[2] = ligand present: flavin mononucleotide, designed as: OFF switch for flavin mononucleotide
[3] = designed as: ON switch for flavin mononucleotide, no ligand
[4] = ligand present: flavin mononucleotide, designed as: ON switch for flavin mononucleotide

Row | Sequence | apparent Kd [1] | apparent Kd [2] | apparent Kd [3] | apparent Kd [4]
1 | CUAAAUCAUGUAGGAUAUGCAUGGCGAAGCUACGCAGAAGGACAUGAGGAUCACCCAUGUCUCUCCGUCUGCGUACAGACGGAG | 20.5 nM | 119 nM |  | 
2 | GGUGGACAUGAGGAUCACCCAUGUGAGGAUAUCGGCCGGCUAGUGGUGGCUGGCUUCUCGAGAAGGCGCAUAGU | 61.8 nM | 99.7 nM |  | 
3 | GUCAGCUCGUGAGGAUAUACAUCACUGCUUCGGCAGUGUAUUAAGAUAACAUGAGGAUCACCCAUGUAGAAGGCACGAGCUGAU | 17 nM | 28.5 nM |  | 
4 | UGGAUGGUAUGAGGAUAUGCGCGCGAAACGCGCGCAGAAGGCGUGUCAAUAGACAUGAGGAUCACCCAUGUAUUAUCCAUCCAA |  |  | 130 nM | 12.3 nM
5 | AUUAAUUAAUUAAUACAUGAGGAUCACCCAUGUAAUAAGAUCAAGGAUAUCAGCUCGAUUAGAGCUGAGAAGGUGAUCACAUGU |  |  | 772 nM | 223 nM
6 | AGCAUGGUAGGAUAUACGGAGCAUUAGGGUUUGUUAUGUGGACAUGAGGAUCACCCAUGUAGAAGGGCCGUGCA | 38.6 nM | 60 nM |  | 
7 | GGAAUAAAUGCAGGAUAUACGUGGAAAGCUUUCAACAUGAGGAUCACCCAUGUAGAAGGGCAUCUCCCGACCGAAGCGGAUCUC | 5.8 nM | 6.27 nM |  | 
8 | GCGUUCUUGUAGAAGGUACAUGAAAUCUAUUUUUAACACAUGAAACAUGAGGAUCACCCAUGUUGUAAGGAUAUACAUGAACGC |  |  | 7.26 nM | 6.09 nM
9 | UAUCUAUUUAUGGGAUUAGAAUAUGAGGAUAUCAUUUAUUUAUACAUGAGGAUCACCCAUGUUUCUGAGAAGGCAUAUUUAAUA |  |  | 20.3 nM | 6.73 nM
10 | AUUUUAUAAUAGAAGGAGGACUUCAUGAGGAUCACCCAUGUGUUAGUACCUAGGAUAUGUAAUAACAUGAGGAUCACCCAUGUC |  |  | 49.5 nM | 40.3 nM
11 | GAGCAGUGUAAAUAAACUCAAAUACAUGAGGAUCACCCAUGUAAGGAUAUGCAGUGGAAUACACUGCAGAAGGUACAUCACUGC | 14.3 nM | 20.5 nM |  | 
12 | CACUCAUGUCUAGGAUAUGAGUGACAAGCGCGAAGUUUUUUCGGCGCUAGCUCAGAAGGAGACAUGAGGAUCACCCAUGUAAGG | 69.1 nM | 18.2 nM |  | 
13 | CCCUACACCGAGAAGGGCACGUAUUGAAGAGGGUGCCAGGAACAUCACAUGAGGAUCACCCAUGUGCAGGAUAUCGGCAGGAAC | 9.41 nM | 19.9 nM |  | 
14 | UUGUUAUAUGUAGGAUAUGCAUAUUAUUAUUAUGCAGAAGGACAUGAGGAUCACCCAUGUGUAUUGUUAUUAUAUAUUAUAUAU | 22.3 nM | 29.5 nM |  | 
15 | UGAUCGAGAGAUCUUAGAUUCUGGUAGGAUAUACAUUAUGUUUAAAAUACAUGAGGAUCACCCAUGUAGAAGGACUAGAGUCUA | 6.76 nM | 13.9 nM |  | 
16 | AAUGGGCAGCAGAAGGCAUGUCAAUGGACAUGAGGAUCACCCAUGUAGUAUAGCCGAAAGGCACAUGAGGAUAUGCUGCCCUAA |  |  | 47.2 nM | 6.74 nM
17 | GUGCAUACGUGAGGAUAUGUAUUAGAUAGUGGUACAGAAGGCAUGUCUGAUGACAUGAGGAUCACCCAUGUUGGCACAGUGCGC |  |  | 59.7 nM | 29.6 nM
18 | GGUAUGGACAGAGGAUAUACCGAUAGGAGAUACUAUCGACUAUUCCUCACAUGAGGAUCACCCAUGUAGAAGGCUGUCCAUACG | 17 nM | 65.5 nM |  | 
19 | AAAUCAGUAGGAUAUACGAUUUUAUGCUAGAUAGAGGAGCCACAUGAGGAUCACCCAUGUAGAAGGACUAGAUA | 17.1 nM | 19.9 nM |  | 
20 | AUCGUGCAGCUUUGCUGUACGCGUACAUGAGGAUCACCCAUGUAGGAUAUGGUACGCUUUGCGUGCUAGAAGGAUAUGGAGAGG | 16.9 nM | 21.1 nM |  | 
21 | GCCACACAUGAGGAUCACCCAUGUGAGGAUAUCAUGCUUCGUAGUAAACUACGAAGUGUGAGAAGGCACAUGGC | 33.4 nM | 155 nM |  | 
22 | AAAGUGUGAAGCAGGGUGCUACAUGAGGAUCACCCAUGUCGGAGAAGGGCGCCGUUUCGCAUGGUGUAGGAUAUCUGGCGUGCA | 116 nM | 132 nM |  | 
23 | GUCAGCUCGUCAGGAUAUACGUCACUGCUUCGGCAGUGUGGUAAGAUCACAUGAGGAUCACCCAUGUAGAAGGGACGAGCUGAG | 13.3 nM | 296 nM |  | 
